Measured values from ChEMBL document CHEMBL1806425, “Design and synthesis of 4-amino-2-phenylquinazolines as novel topoisomerase I inhibitors with molecular modeling” (Bioorg Med Chem, 2011).
In brackets after ≈: the same amount, converted by molar mass. Activity calls are given as the source filed them. No cut-off for these calls is given here.

Columns and labels:
[1] = tested on: A549; experiment: Cytotoxicity against human A549 cells by sulforhodamine B assay; format: functional, cell-based
[2] = tested on: HCT-15; experiment: Cytotoxicity against human HCT15 cells by sulforhodamine B assay; format: functional, cell-based
[3] = tested on: SK-OV-3; experiment: Cytotoxicity against human SKOV3 cells by sulforhodamine B assay; format: functional, cell-based
[4] = tested on: SK-MEL-2; experiment: Cytotoxicity against human SK-MEL-2 cells by sulforhodamine B assay; format: functional, cell-based
[5] = species on record: Bos taurus; experiment: Inhibition of calf thymus DNA topoisomerase I assessed as relaxation of supercoiled DNA pBR322 at 100 ug/ml after 30 mins by agarose gel electrophoresis relative to camptothecin
How it was run: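 Relaxation of 200 ng pBR322 supercoiled plasmid by 2 units calf thymus topo I, incubated with or without compound (20 mM DMSO stocks) for 30 min at 37 °C. Buffer: 35 mM Tris–HCl pH 8.0, 72 mM KCl, 5 mM MgCl2, 5 mM DTT, 2 mM spermidine, 0.01% BSA. The reaction was stopped with SDS/glycerol dye, then run on 1% agarose in TAE at 15 V for 6 h and stained.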

[6] = species on record: Bos taurus; experiment: Inhibition of calf thymus DNA topoisomerase I assessed as relaxation of supercoiled DNA pBR322 at 10 to 100 ug/ml after 30 mins by agarose gel electrophoresis
How it was run: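 Relaxation of supercoiled pBR322 plasmid DNA (200 ng) by 2 units calf thymus topo I, incubated with or without compound at 37 °C for 30 min. Buffer: 35 mM Tris–HCl pH 8.0, 72 mM KCl, 5 mM MgCl2, 5 mM DTT, 2 mM spermidine, 0.01% BSA. Stopped with SDS/dye/glycerol solution. Run on 1% agarose gel in TAE at 15 V for 6 h, then stained. Compound stocks were 20 mM in DMSO.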

SMILES | IC50 [1] | IC50 [2] | IC50 [3] | IC50 [4] | inhibition [5] | inhibition [6]
COC(=O)CNc1nc(-c2ccccc2)nc2ccccc12 | 36.3 mg/L (≈ 124 µM) | 37.5 mg/L (≈ 128 µM) | 35.5 mg/L (≈ 121 µM) | 37.6 mg/L (≈ 128 µM) | Active | –
c1ccc(-c2nc(N3CCOCC3)c3ccccc3n2)cc1 | 52.8 mg/L (≈ 181 µM) | 51.8 mg/L (≈ 178 µM) | 57 mg/L (≈ 196 µM) | 65.2 mg/L (≈ 224 µM) | Active | –
COCCNc1nc(-c2ccccc2)nc2ccccc12 | 27.4 mg/L (≈ 98.3 µM) | 26.8 mg/L (≈ 96.1 µM) | 22.9 mg/L (≈ 82 µM) | 27.6 mg/L (≈ 98.9 µM) | Active | –
CCOC(=O)CCNc1nc(-c2ccccc2)nc2ccccc12.Cl | > 100 mg/L | > 100 mg/L | > 100 mg/L | > 100 mg/L | inactive | –
COc1cccc2c1C(=O)c1c(O)c3c(c(O)c1C2=O)C[C@@](O)(C(=O)CO)C[C@@H]3O[C@H]1C[C@H](N)[C@H](O)[C@H](C)O1 [DOXORUBICIN] | – | 0.05 mg/L (≈ 0.092 µM) | 0.08 mg/L (≈ 0.147 µM) | 0.09 mg/L (≈ 0.166 µM) | – | –
CNc1nc(-c2ccccc2)nc2ccccc12 | 29.3 mg/L (≈ 125 µM) | 21.2 mg/L (≈ 90 µM) | 33.6 mg/L (≈ 143 µM) | 24.4 mg/L (≈ 104 µM) | inactive | –
CN1CCN(c2nc(-c3ccccc3)nc3ccccc23)CC1 | 26.9 mg/L (≈ 88.3 µM) | 22.4 mg/L (≈ 73.5 µM) | 26.8 mg/L (≈ 88.2 µM) | 37 mg/L (≈ 122 µM) | Active | –
CC[C@@]1(O)C(=O)OCc2c1cc1n(c2=O)Cc2cc3ccccc3nc2-1 [CAMPTOTHECIN] | 0.072 mg/L (≈ 0.207 µM) | 0.096 mg/L (≈ 0.276 µM) | 1.54 mg/L (≈ 4.42 µM) | 6.88 mg/L (≈ 19.7 µM) | – | Active
CN1CCCN(c2nc(-c3ccccc3)nc3ccccc23)CC1 | 24.1 mg/L (≈ 75.7 µM) | 20.1 mg/L (≈ 63.1 µM) | 26.1 mg/L (≈ 82 µM) | 36.5 mg/L (≈ 115 µM) | Active | –
c1ccc(CNc2nc(-c3ccccc3)nc3ccccc23)cc1 | 15.1 mg/L (≈ 48.6 µM) | 13.9 mg/L (≈ 44.7 µM) | 31.7 mg/L (≈ 102 µM) | 31.2 mg/L (≈ 100 µM) | – | –
c1ccc(-c2nc(NC3CCCCC3)c3ccccc3n2)cc1 | 7.23 mg/L (≈ 23.8 µM) | 2.76 mg/L (≈ 9.1 µM) | 9.82 mg/L (≈ 32.4 µM) | 9.63 mg/L (≈ 31.7 µM) | Active | –
CC(C)Nc1nc(-c2ccccc2)nc2ccccc12 | 7.53 mg/L (≈ 28.6 µM) | 4.11 mg/L (≈ 15.6 µM) | 16.9 mg/L (≈ 64.2 µM) | 16.5 mg/L (≈ 62.5 µM) | Active | –
CN(C)CCN(C)c1nc(-c2ccccc2)nc2ccccc12 | 28.1 mg/L (≈ 91.8 µM) | 26.5 mg/L (≈ 86.4 µM) | 25.5 mg/L (≈ 83.3 µM) | 28.9 mg/L (≈ 94.4 µM) | Active | –
Cl.c1ccc(CNc2nc(-c3ccccc3)nc3ccccc23)cc1 | 9.79 mg/L | 6.13 mg/L | 9.5 mg/L | 15.8 mg/L | – | –
